In experiment [1] the test system is P. aeruginosa pyoverdine, CAS absorbance 665 nm, 6 h. As to the kind of experiment: siderophore output inhibition in Pseudomonas aeruginosa – Chrome Azurol S readout, dry powder samples, orthogonal assay for PvdQ inhibitor project, dose response (AID 624033). A digest of the protocol: (§1)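 Buffer or medium: CAA medium | Signal: CAS dye absorbance, 665 nm | Benchmarks: PvdQ mutant culture as 100% reference | Schedule: 6 h compound culture, 30 °C, then 30 min CAS dye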

Test in experiment [2]: as above
As to conditions: P. aeruginosa pyoverdine, CAS absorbance 665 nm, 6 h. A digest of the protocol: as §1

Molecules are shown by their SMILES. Active and inactive are the calls of the source.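 How the source made its calls: active means raises 665 nm absorbance to half the iron-handling mutant's effect in both replicates, half-effect dose under 50 µM; inactive means the rest.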

This is an account of results in PubChem BioAssay AID624033 (Broad Institute, 2012).

A word on the AC50: it is the midpoint of the concentration-response curve, whichever way the signal moves.

In the case of `N#CC(c1cccc(C(F)(F)F)n1)c1ccc(Cl)cc1F` (stereo unspecified), in experiment [1], the AC50 is 14.6 µM. Same read-out and setting: then `N#CC(c1ccc(Cl)cc1)c1ccc(Cl)cn1` (stereo unspecified), with 17.7 µM; and `N#CC(c1ccc(Cl)cc1)c1cccc(C(F)(F)F)n1` (stereo unspecified), with 22.9 µM. Same read-out and setting: the value for `N#CC(c1ccc(Cl)cc1)c1cccc(Cl)n1` (stereo unspecified) was 46.4 µM; that for `CCCCC(C#N)c1ccc(F)cc1` (stereo unspecified) was 27.7 µM. On to `N#CC(c1ccc(F)cc1)c1cccc(C(F)(F)F)n1` (stereo unspecified), for which the AC50 in experiment [1] is 6.21 µM. Regarding `N#CC(c1ccc(Cl)cc1)c1ncccc1Cl` (stereo unspecified), the half-maximal activity concentration (AC50) in experiment [1] is 48.3 µM. Consider `COCCOCCC(C#N)c1ccc(F)cc1` (stereo unspecified), for which, in experiment [2], the outcome was inactive. As to `CN(C)CCCC(C#N)c1ccc(F)cc1` (stereo unspecified), the result in experiment [2] was inactive.

In the case of `COCCC(C#N)c1ccc(F)cc1` (stereo unspecified), the outcome in experiment [2] was inactive. In the case of `N#CC(c1cccc(Cl)n1)c1ccc(Cl)cc1F` (stereo unspecified), in experiment [1], the half-maximal activity concentration (AC50) is 30.7 µM.
